Source: ChEMBL document CHEMBL1143761, “Synthesis and bioactivities of 6,7,8-trimethoxy-N-aryl-4-aminoquinazoline derivatives” (Bioorg Med Chem, 2007)
Activity calls are given as the source filed them. The rule behind the calls is not given here.

Assays:
Bcap37 = experiment: Growth inhibition of human Bcap37 cells after 72 hrs by MTT assay; type: functional, cell-based
Method in brief: (§1)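 Cell lines were grown in RPMI 1640 with 10% fetal bovine serum and plated at 2 × 10³ cells/well. Compounds were taken up in DMSO, diluted in medium, and applied over a 1–100 range for 72 h, with 0.1% DMSO as control. MTT formazan was read at 595 nm. IC50 came from the dose–response curve, from three separate experiments each run in triplicate.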

PC-3 = experiment: Growth inhibition of human PC3 cells after 72 hrs by MTT assay; type: functional, cell-based; method in brief: as §1
BGC-823 = experiment: Growth inhibition of human BGC823 cells after 72 hrs by MTT assay; type: functional, cell-based; method in brief: as §1
A-431 = experiment: Growth inhibition of human A431 cells after 72 hrs by MTT assay; type: functional, cell-based; method in brief: as §1
[1] = biological target: Mitogen-activated protein kinase 3 (Homo sapiens) (UniProt P27361); experiment: Inhibition of EGF-induced ERK1 phosphorylation in PC3 cells at 20 uM after 60 mins; type: cell-based; conditions: PC-3
Method in brief: (§2)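 PC3 cells were grown in RPMI 1640 with 10% FBS at 37 °C for 36–48 h, then serum-starved for 24 h. They were pretreated with compound at 20 for 60 min, then stimulated with EGF for 10 min and quenched on ice. Lysates were immunoblotted with anti-phospho-ERK1/2 monoclonal antibody overnight at 4 °C, then secondary antibody for 2–3 h at 25 °C, with ECL detection.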

[2] = biological target: Mitogen-activated protein kinase 1 (Homo sapiens) (UniProt P28482); experiment: Inhibition of EGF-induced ERK2 phosphorylation in PC3 cells at 20 uM after 60 mins; type: cell-based; conditions: PC-3; method in brief: as §2
Mitogen-activated protein kinase 1 (Homo sapiens), sequence (P28482 whole entry): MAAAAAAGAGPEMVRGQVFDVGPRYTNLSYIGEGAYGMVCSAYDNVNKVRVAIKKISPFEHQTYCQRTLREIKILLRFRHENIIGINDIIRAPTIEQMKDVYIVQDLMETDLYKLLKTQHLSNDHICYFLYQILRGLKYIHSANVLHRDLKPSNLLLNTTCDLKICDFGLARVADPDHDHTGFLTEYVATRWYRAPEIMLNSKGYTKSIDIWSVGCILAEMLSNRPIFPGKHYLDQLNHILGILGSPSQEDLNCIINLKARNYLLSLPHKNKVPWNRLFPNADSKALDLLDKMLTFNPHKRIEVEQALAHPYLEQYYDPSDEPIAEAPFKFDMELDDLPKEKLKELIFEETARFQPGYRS

Mitogen-activated protein kinase 3 (Homo sapiens), sequence (P27361 whole entry): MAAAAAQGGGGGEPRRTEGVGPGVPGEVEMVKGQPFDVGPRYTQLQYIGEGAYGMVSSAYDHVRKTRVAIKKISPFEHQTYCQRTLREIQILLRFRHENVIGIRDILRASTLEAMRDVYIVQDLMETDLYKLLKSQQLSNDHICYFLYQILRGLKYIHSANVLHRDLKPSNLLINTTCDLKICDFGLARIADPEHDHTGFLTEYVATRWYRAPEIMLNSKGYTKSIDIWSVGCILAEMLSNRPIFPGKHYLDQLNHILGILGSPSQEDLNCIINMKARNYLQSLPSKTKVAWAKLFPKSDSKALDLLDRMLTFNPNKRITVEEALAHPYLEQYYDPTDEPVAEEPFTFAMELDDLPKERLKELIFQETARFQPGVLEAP

**Q.** Which results are given for COc1cc2c(Nc3ccc([N+](=O)[O-])cc3)ncnc2c(OC)c1OC?
**A.** IC50 (Bcap37; Homo sapiens, Bcap37, 72 h): 28.9 µM; IC50 (PC-3; Homo sapiens, PC-3, 72 h): 25.5 µM; IC50 (BGC-823; Homo sapiens, BGC-823, 72 h): 32.2 µM; IC50 (A-431; Homo sapiens, A-431, 72 h): 45.2 µM

**Q.** COc1cc2c(Nc3ccccc3F)ncnc2c(OC)c1OC was tested. Which IC50 (Bcap37; Homo sapiens, Bcap37, 72 h) did it give?
**A.** 63.2 µM

**Q.** What about the IC50 (PC-3; Homo sapiens, PC-3, 72 h) of the same compound?
**A.** 18.8 µM

**Q.** And the IC50 (BGC-823; Homo sapiens, BGC-823, 72 h)?
**A.** 36.7 µM

**Q.** What about the IC50 (A-431; Homo sapiens, A-431, 72 h) of the same compound?
**A.** 72.1 µM

**Q.** What does the source list for COc1cc2c(Nc3ccc(Br)cc3Cl)ncnc2c(OC)c1OC?
**A.** IC50 (Bcap37; Homo sapiens, Bcap37, 72 h): 89 µM; IC50 (PC-3; Homo sapiens, PC-3, 72 h): 21 µM; IC50 (BGC-823; Homo sapiens, BGC-823, 72 h): 31 µM; IC50 (A-431; Homo sapiens, A-431, 72 h): 51.5 µM

**Q.** Which results are given for COc1cc2c(=NCc3ccccc3)[nH]cnc2c(OC)c1OC?
**A.** IC50 (Bcap37; Homo sapiens, Bcap37, 72 h): 65.4 µM; IC50 (PC-3; Homo sapiens, PC-3, 72 h): 36.7 µM; IC50 (BGC-823; Homo sapiens, BGC-823, 72 h): 37.7 µM; IC50 (A-431; Homo sapiens, A-431, 72 h): 21.2 µM

**Q.** With COc1cc2c(Nc3cccc(Cl)c3)ncnc2c(OC)c1OC as the compound, how does the IC50 (Bcap37; Homo sapiens, Bcap37, 72 h) read?
**A.** 21 µM

**Q.** And the IC50 (PC-3; Homo sapiens, PC-3, 72 h)?
**A.** 19 µM

**Q.** What about the IC50 (BGC-823; Homo sapiens, BGC-823, 72 h) of the same compound?
**A.** 19 µM

**Q.** What about the IC50 (A-431; Homo sapiens, A-431, 72 h) of the same compound?
**A.** 32.1 µM

**Q.** What does the source list for COc1cc2c(Nc3cccc(F)c3)ncnc2c(OC)c1OC [listing 1 of 2 here]?
**A.** IC50 (Bcap37; Homo sapiens, Bcap37, 72 h): 21 µM; IC50 (PC-3; Homo sapiens, PC-3, 72 h): 35.6 µM; IC50 (BGC-823; Homo sapiens, BGC-823, 72 h): 29.9 µM; IC50 (A-431; Homo sapiens, A-431, 72 h): 29.7 µM

**Q.** With COc1cc2c(Nc3ccc(Cl)cc3)ncnc2c(OC)c1OC as the compound, how does the IC50 (Bcap37; Homo sapiens, Bcap37, 72 h) read?
**A.** 52.2 µM

**Q.** What about the IC50 (PC-3; Homo sapiens, PC-3, 72 h) of the same compound?
**A.** 31 µM

**Q.** What about the IC50 (BGC-823; Homo sapiens, BGC-823, 72 h) of the same compound?
**A.** 34.4 µM

**Q.** What about the IC50 (A-431; Homo sapiens, A-431, 72 h) of the same compound?
**A.** 19 µM

**Q.** Which results are given for COc1cc2c(N[C@H](C)c3ccccc3)ncnc2c(OC)c1OC?
**A.** IC50 (Bcap37; Homo sapiens, Bcap37, 72 h): 23.2 µM; IC50 (PC-3; Homo sapiens, PC-3, 72 h): 18.8 µM; IC50 (BGC-823; Homo sapiens, BGC-823, 72 h): 12 µM; IC50 (A-431; Homo sapiens, A-431, 72 h): 21 µM

**Q.** What does the source list for COc1cc2c(Nc3cccc(Br)c3)ncnc2c(OC)c1OC [listing 1 of 2 here]?
**A.** IC50 (Bcap37; Homo sapiens, Bcap37, 72 h): 12.3 µM; IC50 (PC-3; Homo sapiens, PC-3, 72 h): 8.9 µM; IC50 (BGC-823; bgc-823): 5.8 µM; IC50 (A-431; Homo sapiens, A-431, 72 h): 7.6 µM

**Q.** For COc1cc2c(Nc3cccc([N+](=O)[O-])c3)ncnc2c(OC)c1OC, which IC50 (Bcap37; Homo sapiens, Bcap37, 72 h) is on record?
**A.** 31.1 µM

**Q.** And the IC50 (PC-3; Homo sapiens, PC-3, 72 h)?
**A.** 24.4 µM

**Q.** What about the IC50 (BGC-823; Homo sapiens, BGC-823, 72 h) of the same compound?
**A.** 39 µM

**Q.** What about the IC50 (A-431; Homo sapiens, A-431, 72 h) of the same compound?
**A.** 37.7 µM

**Q.** COc1cc2ncnc(Nc3cccc(Br)c3)c2cc1OC was tested. Which IC50 (Bcap37; Homo sapiens, Bcap37, 72 h) did it give?
**A.** 13.7 µM

**Q.** What about the Activity [1] of the same compound?
**A.** Active

**Q.** And the Activity [2]?
**A.** Active

**Q.** What about the IC50 (PC-3; Homo sapiens, PC-3, 72 h) of the same compound?
**A.** 8.9 µM

**Q.** And the IC50 (BGC-823; Homo sapiens, BGC-823, 72 h)?
**A.** 16.8 µM

**Q.** Which IC50 (Bcap37; Homo sapiens, Bcap37, 72 h) does the source give for COc1cc2c(Nc3ccc(O)cc3)ncnc2c(OC)c1OC here?
**A.** 45.5 µM

**Q.** And the IC50 (PC-3; Homo sapiens, PC-3, 72 h)?
**A.** 20.1 µM

**Q.** What about the IC50 (BGC-823; Homo sapiens, BGC-823, 72 h) of the same compound?
**A.** 35.4 µM

**Q.** And the IC50 (A-431; Homo sapiens, A-431, 72 h)?
**A.** 22.2 µM

**Q.** COc1cc2c(Nc3ccc(Br)cc3)ncnc2c(OC)c1OC was tested. Which IC50 (Bcap37; Homo sapiens, Bcap37, 72 h) did it give?
**A.** 31.2 µM

**Q.** And the IC50 (PC-3; Homo sapiens, PC-3, 72 h)?
**A.** 23.4 µM

**Q.** And the IC50 (BGC-823; Homo sapiens, BGC-823, 72 h)?
**A.** 23.8 µM

**Q.** What about the IC50 (A-431; Homo sapiens, A-431, 72 h) of the same compound?
**A.** 42.1 µM

**Q.** With COc1cc2c(cc1Nc1ncnc3c(OC)c(OC)c(OC)cc13)oc1ccccc12 as the compound, how does the IC50 (Bcap37; Homo sapiens, Bcap37, 72 h) read?
**A.** 8.1 µM

**Q.** And the IC50 (PC-3; Homo sapiens, PC-3, 72 h)?
**A.** 9.8 µM

**Q.** What about the IC50 (BGC-823; Homo sapiens, BGC-823, 72 h) of the same compound?
**A.** 9.9 µM

**Q.** What about the IC50 (A-431; Homo sapiens, A-431, 72 h) of the same compound?
**A.** 9 µM

**Q.** What does the source list for COc1cc(Nc2ncnc3c(OC)c(OC)c(OC)cc23)cc(OC)c1OC?
**A.** IC50 (Bcap37; Homo sapiens, Bcap37, 72 h): 76.5 µM; IC50 (PC-3; Homo sapiens, PC-3, 72 h): 30 µM; IC50 (BGC-823; Homo sapiens, BGC-823, 72 h): 23.1 µM; IC50 (A-431; Homo sapiens, A-431, 72 h): 65.4 µM

**Q.** COc1cc2c(N[C@@H](C)c3ccccc3)ncnc2c(OC)c1OC was tested. Which IC50 (Bcap37; Homo sapiens, Bcap37, 72 h) did it give?
**A.** 12.9 µM

**Q.** What about the IC50 (PC-3; Homo sapiens, PC-3, 72 h) of the same compound?
**A.** 10 µM

**Q.** What about the IC50 (BGC-823; Homo sapiens, BGC-823, 72 h) of the same compound?
**A.** 11.9 µM

**Q.** And the IC50 (A-431; Homo sapiens, A-431, 72 h)?
**A.** 12 µM

**Q.** Which IC50 (Bcap37; bcap37) does the source give for COc1cc2c(Nc3cccc(F)c3)ncnc2c(OC)c1OC [listing 2 of 2 here] here?
**A.** 22.1 µM

**Q.** What about the IC50 (PC-3; pc-3) of the same compound?
**A.** 25.3 µM

**Q.** What about the IC50 (BGC-823; bgc-823) of the same compound?
**A.** 28.9 µM

**Q.** Which results are given for COc1cc2c(Nc3cccc(Br)c3)ncnc2c(OC)c1OC [listing 2 of 2 here]?
**A.** IC50 (Bcap37; bcap37): 21 µM; IC50 (PC-3; pc-3): 12.6 µM; IC50 (BGC-823; bgc-823): 12.1 µM; IC50 (A-431; a-431): 11 µM

**Q.** What does the source list for COc1cc2c(Nc3ccccc3[N+](=O)[O-])ncnc2c(OC)c1OC?
**A.** IC50 (Bcap37; Homo sapiens, Bcap37, 72 h): 29.9 µM; IC50 (PC-3; Homo sapiens, PC-3, 72 h): 31.2 µM; IC50 (BGC-823; Homo sapiens, BGC-823, 72 h): 21 µM; IC50 (A-431; Homo sapiens, A-431, 72 h): 31 µM

**Q.** Which results are given for COc1cc2c(Nc3ccc(F)cc3)ncnc2c(OC)c1OC?
**A.** IC50 (Bcap37; Homo sapiens, Bcap37, 72 h): 28.7 µM; IC50 (PC-3; Homo sapiens, PC-3, 72 h): 24.5 µM; IC50 (BGC-823; Homo sapiens, BGC-823, 72 h): 39.6 µM; IC50 (A-431; Homo sapiens, A-431, 72 h): 29 µM
